In BindingDB's records for doi:10.1021/jm030311v (Southern Research Institute, 2004):

Key:
Mu-type opioid receptor [1] = target: T1, Mu-type opioid receptor (Cavia porcellus, UniProt P97266); assay: Apparent binding affinity of compound was determined by antagonism towards Opioid receptor mu 1 in [35S]GTP-gamma-S, binding assay in guinea pig caudate
[2] = target: Kappa-type opioid receptor (Cavia porcellus, UniProt P41144); assay: Apparent binding affinity of compound was determined by antagonism towards Opioid receptor kappa 1 in [35S]GTP-gamma-S, binding assay in guinea pig caudate
[3] = Apparent antagonist activity determined by measuring the ability to inhibit stimulation of [35S]GTP-gamma-S, binding to opioid receptor delta 1 in guinea pig caudate membranes
[4] = Inhibitory concentration required for 50% inhibition of antagonism towards opioid receptor delta 1 in [35S]GTP-gamma-S, binding assay in guinea pig caudate
Mu-type opioid receptor [5] = target: T1, Mu-type opioid receptor; assay: Agonistic activity towards Opioid receptor mu 1 was determined in [35S]GTP-gamma-S, binding assay in guinea pig caudate
Summary of the method: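 Guinea pig caudate membranes (10-20 µg protein) incubated 3 h at 22 °C in Tris-HCl pH 7.4 containing 100 mM NaCl, 10 mM MgCl2, 1 mM EDTA, 100 µM GDP and 0.05-0.1 nM [35S]GTP-γ-S, then filtered and counted. Nonspecific binding defined with 10 µM GTP-γ-S. Site isolation used CTAP, nor-BNI, NTI or TIPP. […] Three experiments pooled; logistic fit.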

T1 sequence (P97266 whole entry): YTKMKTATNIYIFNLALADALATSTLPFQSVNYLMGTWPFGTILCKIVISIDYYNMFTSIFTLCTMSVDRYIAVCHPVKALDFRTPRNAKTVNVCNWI
Sequence of Kappa-type opioid receptor (P41144 whole entry): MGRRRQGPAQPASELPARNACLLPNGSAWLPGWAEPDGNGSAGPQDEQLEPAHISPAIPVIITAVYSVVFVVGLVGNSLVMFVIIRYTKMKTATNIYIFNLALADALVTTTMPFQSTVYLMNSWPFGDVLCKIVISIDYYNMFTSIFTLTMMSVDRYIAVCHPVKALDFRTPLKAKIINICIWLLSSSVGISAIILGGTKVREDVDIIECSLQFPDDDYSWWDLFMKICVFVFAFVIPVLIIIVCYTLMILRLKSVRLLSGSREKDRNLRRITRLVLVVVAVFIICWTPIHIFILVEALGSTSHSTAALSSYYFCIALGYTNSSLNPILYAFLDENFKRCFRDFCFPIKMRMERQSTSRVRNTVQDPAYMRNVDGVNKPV

| Compound | Ki [3] [nM] | IC50 [4] [nM] | also measured |
| --- | --- | --- | --- |
| CN1CC[C@]23c4c5ccc(O)c4O[C@H]2c2ncc(-c4ccc(Cl)cc4)cc2C[C@@]3(O)C1C5 [6-(4-chlorophenyl)-19-methyl-(2S,10R)-11-oxa-8,19-diazahexacyclo[10.9.1.01,10.02,18.04,9.016,22]docosa-4(9),5,7,12,14,16(22)-hexaene-2,13-diol] | – | – | Ki (Mu-type opioid receptor [1]): > 1000 nM; Ki [2]: 767 nM |
| Oc1ccc2c3c1OC1c4ncc(-c5ccc(Cl)cc5)cc4C[C@@]4(O)[C@@H](C2)N(CC2CC2)CC[C@]314 (stereo partly drawn) [5'-(Chlorophenyl)-17-(cyclopropylmethyl) -6,7-didehydro-3,14-dihydroxy-4,5alpha-epoxypyrido-[2',3':6,7]morphinan] | 0.18 | – | – |
| Oc1ccc2c3c1O[C@H]1c4ncc(-c5ccc(Cl)cc5)cc4C[C@H]4C(C2)N(CC2CC2)CC[C@]314 [6-(4-chlorophenyl)-19-cyclopropylmethyl-(2R,10R)-11-oxa-8,19-diazahexacyclo[10.9.1.01,10.02,18.04,9.016,22]docosa-4(9),5,7,12,14,16(22)-hexaen-13-ol] | 1.6 | – | – |
| CN1CC[C@]23c4c5ccc(O)c4O[C@H]2c2ncc(-c4ccc(Cl)c(Cl)c4)cc2C[C@H]3C1C5 [6-(3,4-dichlorophenyl)-19-methyl-(2R,10R)-11-oxa-8,19-diazahexacyclo[10.9.1.01,10.02,18.04,9.016,22]docosa-4(9),5,7,12,14,16(22)-hexaen-13-ol] | – | 74 | – |
| CN1CC[C@]23c4c5ccc(O)c4O[C@H]2c2ncc(-c4ccc(Br)cc4)cc2C[C@H]3C1C5 [6-(4-bromophenyl)-19-methyl-(2R,10R)-11-oxa-8,19-diazahexacyclo[10.9.1.01,10.02,18.04,9.016,22]docosa-4(9),5,7,12,14,16(22)-hexaen-13-ol] | – | 55 | – |
| CN1CC[C@]23c4c5ccc(O)c4O[C@H]2c2ncc(-c4ccc(Cl)cc4)cc2C[C@H]3C1C5 [6-(4-chlorophenyl)-19-methyl-(2R,10R)-11-oxa-8,19-diazahexacyclo[10.9.1.01,10.02,18.04,9.016,22]docosa-4(9),5,7,12,14,16(22)-hexaen-13-ol] | 11 | – | – |
| CN1CC[C@]23c4c5ccc(O)c4O[C@H]2c2ncccc2C[C@H]3C1C5 [19-methyl-(2R,10R)-11-oxa-8,19-diazahexacyclo[10.9.1.01,10.02,18.04,9.016,22]docosa-4(9),5,7,12,14,16(22)-hexaen-13-ol] | 595 | – | – |
| CN1CC[C@]23c4c5ccc(O)c4O[C@H]2c2ncc(-c4ccccc4)cc2C[C@@]3(O)C1C5 [19-methyl-6-phenyl-(2S,10R)-11-oxa-8,19-diazahexacyclo[10.9.1.01,10.02,18.04,9.016,22]docosa-4(9),5,7,12,14,16(22)-hexaene-2,13-diol] | – | 920 | – |
| CN1CC[C@]23c4c5ccc(O)c4O[C@H]2c2ncc(-c4ccc(Cl)cc4Cl)cc2C[C@H]3C1C5 [6-(2,4-dichlorophenyl)-19-methyl-(2R,10R)-11-oxa-8,19-diazahexacyclo[10.9.1.01,10.02,18.04,9.016,22]docosa-4(9),5,7,12,14,16(22)-hexaen-13-ol] | 1.1 | – | – |
| C[C@@H](NC(=O)[C@@H](N)Cc1ccc(O)cc1)C(=O)NCC(=O)N(C)[C@@H](Cc1ccccc1)C(=O)NCCO [[tyrosyl-3,5-3H(N)]-D-Ala2-Mephe4-glyol5-enkephalin] | – | – | EC50 (Mu-type opioid receptor [5]): 414 nM |
